This passage reports Ki and inhibition results from ChEMBL document CHEMBL1146772, “Design, synthesis, and structure-activity relationship of new isobenzofuranone ligands of protein kinase C” (Bioorg Med Chem Lett, 2004).

In experiment [1] the target is T1, Protein kinase C alpha type (Homo sapiens, UniProt P17252). Put plainly: Binding affinity for protein kinase C alpha.
Experiment [2] addresses T1, Protein kinase C alpha type. Put plainly: Displacement of [3H]PDBu from PKC alpha at 100 uM; range 40 to 60. The essentials:
(§1)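 Competitive [3H]PDBu binding to recombinant human PKCα (Sf9-expressed), 4.3-4.8 nM, in 50 mM Tris-HCl pH 7.5 containing 4 mM CaCl2, 100 µg/mL sonicated phosphatidylserine, 4 mg/mL BSA and 10 nM [3H]PDBu. Incubation 2 h at 0 °C, then filtration on PEI-treated glass-fiber filters and scintillation counting. 10 µM TPA defined background/nonspecific binding. Ki derived using [3H]PDBu Kd 0.19 nM (Scatchard).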

The target is the same in experiment [3]. Put plainly: Displacement of [3H]PDBu from PKC alpha at 100 uM; range 20 to 40. The procedure, abridged: as §1
The target is the same in experiment [4]. Put plainly: Displacement of [3H]PDBu from PKC alpha at 100 uM. The essentials: as §1
Experiment [5] has the same target. Put plainly: Displacement of [3H]PDBu from PKC alpha at 100 uM; range 0 to 20. The procedure, abridged:
as §1

Experiment [6] shares this target. The experiment can be described thus: Displacement of [3H]PDBu from PKC alpha at 100 uM; range 60 to 80. The procedure, abridged: as §1

In experiment [1], `CCCCCCCCCCOc1cccc2c1C(=O)O[C@]2(CO)COC(C)=O` showed a Ki of 122 nM. This compound came in with an inhibition in experiment [2] of 59%.
Compound `CCCCCCCCCCCCOc1cccc2c1C(=O)O[C@@]2(CO)COC(=O)C(C)(C)C` registered a Ki in experiment [1] of 122 nM.
With `CCCCCCCCCCOc1cccc2c1C(=O)O[C@@]2(CO)COC(C)=O`, the affinity in experiment [1] corresponds to a Ki of 122 nM. Further, the inhibition in experiment [3] was 21%.
In experiment [1], `C=CCOC(=O)Oc1cccc2c1C(=O)O[C@]2(CO)COC(C)=O` returned a Ki of 122 nM. The inhibition in experiment [4] turned out to be 0%.
In experiment [1], `CC(=O)OC[C@@]1(CO)OC(=O)c2c(OCc3ccccc3)cccc21` gave a Ki of 540 nM. The inhibition in experiment [5] is 9%.
Consider `CCCCCCCCCCCCOc1cccc2c1C(=O)O[C@@]2(CO)COC(C)=O`, for which affinity in experiment [1] was put at a Ki of 540 nM. For the same compound, the inhibition in experiment [3] stood at 35%.
`CCCCCCCCCCCCOc1cccc2c1C(=O)O[C@]2(CO)COC(C)=O`: in experiment [1], the affinity corresponds to a Ki of 540 nM. The inhibition in experiment [6] came to 75%.
